Data: ChEMBL document CHEMBL3425408, “Design, synthesis, in vitro, and in vivo anticancer and antiangiogenic activity of novel 3-arylaminobenzofuran derivatives targeting the colchicine site on tubulin” (J Med Chem, 2015)
Active and inactive are the calls of the source. The calls are words filed in the database; no cut-off is given here.

How the values were obtained:
[1] = tested on: HeLa; test: Induction of apoptosis in human HeLa cells assessed as accumulation of annexin-V positive cells after at 100 to […] by annexin-V-FITC/PI based flow cytometry; format: functional, cell-based; details: TDE = time-dependent effect
Method in brief: (§1)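 HeLa cells treated 24 or 48 h, then double-stained with annexin V-FITC and PI. Surface phosphatidylserine exposure measured by flow cytometry.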

[2] = tested on: HeLa; test: Induction of cells cycle arrest in human HeLa cells assessed as cell arrest at G2/M phase at > 60 nM after 24 hrs by propidium iodide based flow cytometric analysis; format: functional
Method in brief: (§2)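 HeLa or Jurkat cells (5 × 10^5) treated 24 h. Cells fixed in ice-cold 70% ethanol, lysed with RNase A and 0.1% Triton X-100, and stained with propidium iodide. DNA content analyzed by flow cytometry to give cell-cycle phase distribution.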

[3] = tested on: Jurkat; test: Induction of cell cycle arrest in human Jurkat cells assessed as cell arrest at G2/M phase after 24 hrs by propidium iodide based flow cytometric analysis; format: functional; method in brief: as §2
[4] = Antiproliferative activity against human RS4:11 cells after 72 hrs by (3-(4,5-dimethylthiazol-2-yl)-2,5-diphenyltetrazolium bromide test; format: functional, cell-based; details: RS4-11, 72 h
Method in brief: (§3)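 Jurkat, RS4;11 and HL-60 cells grown in RPMI-1640; MCF-7, A549, HeLa and HT-29 cells grown in DMEM; both media with 10% FBS and penicillin/streptomycin. 8 × 10^3 cells per well were preincubated 18 h at 37 °C, 5% CO2, then exposed 72 h to a concentration range (DMSO ≤0.25%). Read-out was MTT; IC50 was taken against cells given the maximum DMSO. Mean ± SE of at least three experiments.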

[5] = tested on: Jurkat; test: Induction of cells cycle arrest in human Jurkat cells assessed as cell arrest at G2/M phase at > 60 nM after 24 hrs by propidium iodide based flow cytometric analysis; format: functional; method in brief: as §2
[6] = tested on: HeLa; test: Effect on phosphatase cdc25 expression in human HeLa cells at 100 to 250 nM after 24 to 48 hrs by Western blot analysis; format: functional, cell-based
Method in brief: (§4)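 HeLa cells treated 24 or 48 h. Lysates cleared at 15000g, and 10 μg protein run on 7.5–15% SDS-PAGE and blotted to PVDF. Membranes blocked in 5% BSA and probed for cyclin B, p-cdc2 Tyr15 and cdc25c, then detected with peroxidase secondary and ECL. Blots stripped and reprobed for β-actin as loading control.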

[7] = tested on: HeLa; test: Induction of apoptosis in human HeLa cells assessed as increase in Mcl-1 expression at 100 to 250 nM after 24 hrs by Western blotting analysis
[8] = tested on: HeLa; test: Induction of apoptosis in human HeLa cells assessed as reduction in Mcl-1 expression at 100 to 250 nM after 48 hrs by Western blotting analysis
[9] = tested on: HeLa; test: Induction of apoptosis in human HeLa cells assessed as caspase 3 activation after 24 to 48 hrs by Western blot analysis; format: functional, cell-based
Method in brief: (§5)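 HeLa lysates prepared after the indicated times. 10 μg protein separated by SDS-PAGE on PVDF blots. Primary antibodies (2 h, room temperature) against PARP, caspase-3, cleaved caspase-9, Bcl-2 and Mcl-1, then peroxidase secondary with ECL detection. β-Actin reprobe used as loading control.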

[10] = tested on: Jurkat; test: Antiproliferative activity against human Jurkat cells after 72 hrs by (3-(4,5-dimethylthiazol-2-yl)-2,5-diphenyltetrazolium bromide test; format: functional, cell-based; method in brief: as §3
[11] = tested on: MCF7; test: Antiproliferative activity against human MCF7 cells after 72 hrs by (3-(4,5-dimethylthiazol-2-yl)-2,5-diphenyltetrazolium bromide test; format: functional, cell-based; details: MCF7, 72 h
[12] = tested on: HeLa; test: Antiproliferative activity against human HeLa cells after 72 hrs by (3-(4,5-dimethylthiazol-2-yl)-2,5-diphenyltetrazolium bromide test; format: functional, cell-based
[13] = tested on: HeLa; test: Induction of cell cycle arrest in human HeLa cells assessed as increase in cyclin B expression at 250 nM after 24 hrs by Western blot analysis; format: functional, cell-based; method in brief: as §4
[14] = Antiproliferative activity against human HL60 cells after 72 hrs by (3-(4,5-dimethylthiazol-2-yl)-2,5-diphenyltetrazolium bromide test; format: functional, cell-based; details: HL-60, 72 h; method in brief: as §3
[15] = tested on: HeLa; test: Induction of cell cycle arrest in human HeLa cells assessed as decrease in p-cdc2 Tyr15 expression at 100 to 250 nM after 48 hrs by Western blot analysis; format: functional, cell-based; method in brief: as §4
[16] = tested on: HeLa; test: Induction of apoptosis in human HeLa cells assessed as increase in ROS production at 100 to […] after 24 to 48 hrs by H2-DCFDA based flow cytometry; format: functional, cell-based
Method in brief: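 HeLa cells treated 24 or 48 h, then loaded with H2-DCFDA. ROS measured by flow cytometry. Three independent experiments.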

[17] = tested on: PBL; test: Cytotoxicity against human resting PBL cells after 72 hrs by MTT assay; format: cell-based
Method in brief: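 Resting PBLs from healthy donors separated on a Lymphoprep gradient and incubated overnight in RPMI-1640 with 10% FBS. Nonadherent cells resuspended at 5 × 10^5 cells/mL without PHA and exposed to compound for 72 h. Viability read by MTT. […] Three experiments.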

[18] = tested on: HeLa; test: Induction of apoptosis in human HeLa cells assessed as increase in proportion of cells with depolarized mitochondria after 24 to 48 hrs by JC1 staining based flow cytometry; format: functional, cell-based; details: TDE = time-dependent effect
Method in brief: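 HeLa cells treated 24 or 48 h, then stained with JC-1. Cells with depolarized mitochondria quantified by flow cytometry. Three independent experiments.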

[19] = tested on: HeLa; test: Induction of cell cycle arrest in human HeLa cells assessed as increase in p-cdc2 Tyr15 expression at 250 nM after 24 hrs by Western blot analysis; format: functional, cell-based; method in brief: as §4
[20] = tested on: HeLa; test: Induction of apoptosis in human HeLa cells assessed as PARP cleavage at 100 to 250 nM after 24 to 48 hrs by Western blot analysis
[21] = molecular target: Tubulin (Bos taurus) (UniProt Q6B856+Q862L2+Q862F3); test: Displacement of [3H]colchicine from bovine brain tubulin at 5 uM after 20 mins by scintillation counting analysis
Method in brief: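 Reaction mixtures held 1 μM tubulin, 5 μM [3H]colchicine and 5 μM test compound. Inhibition of radiolabelled colchicine binding was reported as percent inhibition.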

[22] = tested on: HeLa; test: Induction of apoptosis in human HeLa cells assessed as reduction in Bcl2 expression at 100 to 250 nM after 48 hrs by Western blotting analysis
[23] = tested on: HeLa; test: Induction of cell cycle arrest in human HeLa cells assessed as increase in cyclin B expression at 100 nM after 24 hrs by Western blot analysis; format: functional, cell-based; method in brief: as §4
[24] = tested on: HUVEC; test: Cytotoxicity against human HUVEC cells after 72 hrs by MTT assay; format: cell-based
Method in brief: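 HUVECs were isolated from umbilical cord veins, kept in M200 with low-serum growth supplement and used at passages 1–6. […] Mean ± SEM of three separate experiments.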

[25] = tested on: HeLa; test: Induction of apoptosis in human HeLa cells assessed as caspase 9 activation after 24 to 48 hrs by Western blot analysis; format: functional, cell-based; method in brief: as §5
[26] = tested on: HeLa; test: Induction of apoptosis in human HeLa cells assessed as accumulation of annexin-V positive cells after 24 to 48 hrs by annexin-V-FITC/PI based flow cytometry; format: functional, cell-based; method in brief: as §1

SMILES	Activity [1]	Activity [2] [%]	Activity [3]	IC50 [4] [nM]	Activity [5] [%]	Activity [6]	Activity [7]	Activity [8]	Activity [9]	IC50 [10] [nM]	IC50 [11] [nM]	IC50 [12] [nM]	Activity [13]	IC50 [14] [nM]	inhibition [15]	Activity [16]	IC50 [17] [µM]	Activity [18]	Activity [19]	Activity [20]	other results
CCOC(=O)c1oc2cc(OC)ccc2c1Nc1cc(OC)c(OC)c(OC)c1	tde	>70	Dose-dependent effect	100	>70	inactive	inactive	Active	Dose-dependent effect	22	25	13	Active	24	Active	Active	> 10	tde	Active	Active	inhibition [21]: 74%; Activity [22]: Active; Activity [23]: Active; IC50 [24]: 220 nM; Activity [25]: Dose-dependent effect; Activity [26]: Dose-dependent effect
COC(=O)c1oc2cc(OC)ccc2c1Nc1cc(OC)c(OC)c(OC)c1	tde	>70	Dose-dependent effect	0.3	>70	inactive	Active	Active	Dose-dependent effect	8	27	2	Active	5	Active	Active	> 10	tde	Active	Active	inhibition [21]: 83%; Activity [22]: Active; Activity [23]: Active; IC50 [24]: 750 nM; Activity [25]: Dose-dependent effect; Activity [26]: Dose-dependent effect
